Screening results: PubChem BioAssay, several laboratories
Shown are actives, neighbours in structure and some others; about 6.4% of the full set was active somewhere.
WT yeast gro inh: growth inhibition of WT yeast, mitochondrial fusion screen; mitochondrial fusion phenotypic screen, WT strain; inhibition, % at 10 µM; 190,000 compounds, 2.1% hits; in the data active = inhibition above about 58%; tested in S. cerevisiae
EBV gp42 inh: blocks Epstein-Barr virus glycoprotein 42 binding. 220,000 compounds, 0.42% hits. Fluorescence polarization binding assay, mP read-out. inhibition, % (tested at 21.74 µM); in the data active = inhibition above about 50%
Target sequence (Q1HVG2 whole entry, looked up): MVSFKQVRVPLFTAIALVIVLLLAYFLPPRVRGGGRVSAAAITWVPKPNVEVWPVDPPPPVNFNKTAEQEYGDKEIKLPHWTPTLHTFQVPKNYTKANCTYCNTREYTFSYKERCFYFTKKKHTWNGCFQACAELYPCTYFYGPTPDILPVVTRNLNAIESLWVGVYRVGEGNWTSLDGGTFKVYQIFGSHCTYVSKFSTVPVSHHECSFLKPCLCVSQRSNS
CHOP inhibitor: inhibitors of CHOP induction in ER stress response | CHO-K1 CHOP-promoter luciferase, tunicamycin-induced, 15-18 h | inhibition, % at 10 µM | 220,000 compounds, 3.8% hits;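 active = compounds that reduced the stress-induced luciferase reporter signal by more than about 70% of percent inhibition, limit read from the data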;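 also: 0% = tunicamycin plus vehicle and 100% = wells without tunicamycin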
MPTP block: permeability transition pore inhibition; isolated mouse mitochondria, Ca2+ swelling absorbance, 30 min; inhibition, % at 10 µM; 360,000 compounds, 1.4% hits;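 active = inhibition of 50% or more, scaled per plate between neutral and stimulator controls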;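 also: 0% = DMSO wells given calcium and 100% = 1 mM EGTA wells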
GRIN3A LBD mod: modulates the human NR3A ligand-binding domain; AID 1259313; Tm shift relative to glycine control, % at 25 µM; 340,000 compounds, 2.5% hits; NR3A LBD differential scanning fluorimetry, Tm shift; 0% = protein alone, 100% = glycine-bound protein;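 active = melting temperature shift of at least 10% of the positive control shift, at one fixed dose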
TbMetRS inhib: Trypanosoma brucei MetRS inhibition | 360,000 compounds, 0.4% hits | purified T. brucei MetRS, ATP depletion, Kinase-Glo luminescence | inhibition, % at 11.9 µM;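 active = inhibition above a per-plate cutoff of the control wells' mean inhibition plus 3 SD, cut at about 5.5% in these data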;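 also: 0% = DMSO wells median and 100% = median of wells with control inhibitor compound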
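Dosing: 11.9 µM single point; system: parasite MetRS enzyme; technique: luminescence of leftover ATP; times: 15 min enzyme-compound preincubation, 2 h reaction, 10 min detection, 25 °C; replicates: each compound tested once; read-out basis: percent inhibition relative to median high and low control wells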
An asterisk follows results filed as active; . = no result shown.

SMILES | WT yeast gro inh | EBV gp42 inh | CHOP inhibitor | MPTP block | GRIN3A LBD mod | TbMetRS inhib
COC(=O)c1ccc(C(=O)NC(=S)Nc2ccc3nc(SC)sc3c2)cc1 | -8 | -24 | 72* | -1 | 0 | 0
c1ccc(N/N=C2\CCCc3ccccc32)nc1 | 65* | -5 | 21 | 1 | 0 | -1
COc1ccc(N/N=C(\C#N)C(=N)SCc2ccccc2)cc1 | 53 | 3 | 5 | 4 | 29* | 0
CCCSc1cc(Cl)nc(N)n1 | . | 0 | -13 | 0 | 0 | -1
CCCCCCCCCC(=O)N/N=C/c1ccc(C)s1 | . | 5 | 95* | 17 | -5 | 0
O=C1OC(c2ccc(Cl)cc2)=N/C1=C\C=C\c1ccco1 | -10 | -9 | -24 | 0 | 3 | 0
Cc1ccc(NC(C)C(=O)N/N=C/c2c[nH]c3ccccc23)cc1 (stereo not given) | -23 | -15 | 28 | 4 | -6 | 0
O=C1c2ccccc2C(=O)N1c1cccc(-c2csc(Nc3ccc4c(c3)OCO4)n2)c1 | 12 | 5 | 9 | . | . | .
COc1cccc(NC(=S)N(CCCN2CCCC2)Cc2cccn2Cc2ccc(Cl)cc2)c1 | 59* | -2 | -22 | 2 | -2 | 0
COCC1CCN(Cc2cn(Cc3ccccc3)nc2-c2cc3ccccc3o2)CC1 | 5 | 13 | 31 | -3 | 0 | -1
O=C(Nc1ccc(Cl)cc1)/C(=C/c1cccc(O)c1)c1nc2ccccc2s1 | 54 | -21 | 107* | 5 | 26* | 0
Cc1ccc(NC(=O)Nc2cccc(F)c2)nc1 | . | . | . | 0 | 21* | 0
Cc1cccc(NC(=S)NC(=O)C2CC2)c1 | . | . | . | -1 | . | 0
COc1ccccc1N=Nc1ccc(O)c2ncccc12 | . | . | . | 7 | -16 | -1
COC(=O)C(Cc1ccc(OC(=O)c2ccc(C)cc2)cc1)N1Cc2ccccc2C1=O (stereo not given) | 25 | -9 | 57 | -2 | 14* | -1
COc1ccc(CCNC(=O)C2CC(c3cccc([N+](=O)[O-])c3)=NO2)cc1 (stereo not given) | 44 | -9 | 0 | -1 | 2 | 0
COc1ccc(-c2nc(C)ncc2N=Nc2ccccc2)cc1 | 98* | -12 | 34 | 3 | -1 | -2
S=C(Nc1ccc2nc(-c3ccccn3)c(-c3ccccn3)nc2c1)N1CCCCC1 | 1 | 55* | 29 | -3 | -2 | 0
C=C(C)CN=C1NN=C(c2cc(C)n(-c3ccc(C)cc3)c2C)CS1 | 5 | -12 | 74* | 5 | -1 | 0
CCCN1CCN(CCCNC(=O)C(CC)n2nc(C)c3sc4ccccc4c3c2=O)CC1 (stereo not given) | . | . | . | -1 | 0 | 0
S=C(Nc1ccc(-c2nc3ccccc3[nH]2)cc1)Nc1cccnc1 | . | . | . | -2 | 37* | 0
O=C(COc1ccc2ccccc2c1)Nc1ccc2c3c(cccc13)CC2 | -7 | 1 | 92* | 11 | -4 | -1
Cc1cc(N2C(=O)c3ccc(C(=O)Nc4ccc(O)cc4C(=O)O)cc3C2=O)no1 | . | . | . | 0 | -17 | 0
CCCc1cc(NCCCn2ccnc2)n2nc(C)c(-c3ccccc3)c2n1 | . | -5 | -13 | -4 | 0 | 3
O=C(/C=C/c1ccc2ccccc2n1)N1CCN(S(=O)(=O)c2ccccc2F)CC1 | . | -20 | 70* | 1 | 0 | -1
SMILES | WT yeast gro inh | EBV gp42 inh | CHOP inhibitor | MPTP block | GRIN3A LBD mod | TbMetRS inhib
O=C1NC(=S)SC1=Cc1ccc2c(c1)OCO2 | . | . | . | 21 | -12 | 0
CC1=CN2C(=N)/C(=C/c3ccc(C)o3)C(=O)N=C2S1 | -9 | -19 | 8 | 1 | 4 | -1
CCOC(=O)C(NC(C)=O)(Nc1ccc(S(=O)(=O)Nc2cc(C)on2)cc1)C(F)(F)F (stereo not given) | -2 | -15 | 7 | -5 | 0 | -1
Cc1cc(NC(=O)c2cc3ccccc3o2)ccc1NC(=O)c1ccccc1 | . | . | . | 0 | 16* | 1
CC(=O)Nc1ccc(NC(=O)Nc2ccccc2)cc1 | . | . | . | 0 | 19* | 3
CCOCCCNC(=S)N1CCN(CC)CC1 | 4 | 3 | 4 | 2 | -3 | 0
Cc1cc(Cl)ccc1OC(C)C(=O)Nc1ccc(S(=O)(=O)Nc2cnc3ccccc3n2)cc1 (stereo not given) | 8 | -7 | 57 | 1 | 14* | 1
COC(=O)c1sc(N2C(=O)c3oc4ccccc4c(=O)c3C2c2cccc(O)c2)nc1C (stereo not given) | . | 36 | 75* | 2 | -1 | -1
O=C(Cn1cnc2c(nnn2Cc2ccccc2)c1=O)c1ccccc1 | -3 | 2 | 12 | 0 | 12* | 0
CC(C)C1OC(c2cccc(NC(=O)c3cccs3)c2)OCC1(C)C (stereo not given) | 69* | -12 | 79* | 5 | -2 | -1
Cc1ccc(OCCSc2nc(NC(C)C)nc(NC(C)C)n2)cc1 | 72* | 6 | 54 | 25 | 23* | -1
O=C(CNc1ccc(F)cc1)N/N=C/c1c(O)ccc2ccccc12 | . | . | . | 9 | 27* | 2
Cc1onc(-c2ccccc2Cl)c1C(=O)Nc1sc2c(c1C(N)=O)CCC(C)C2 (stereo not given) | 69* | -10 | 64 | 1 | 0 | 1
O=C(COc1ccc(/C=N/NC(=O)c2ccccc2Br)cc1)Nc1ccccc1 | . | . | . | 1 | 3 | 0
Oc1ccc(-c2nc(-c3ccc(F)cc3)c(-c3ccncc3)[nH]2)cc1 | . | . | -11 | 1 | -5 | -1
CC(C)c1cc(C(=O)N/N=C/c2c[nH]c3ccccc23)n[nH]1 | . | -3 | -4 | 2 | 8 | -1
Cn1nc(C(F)(F)F)c2cc(C(=O)Nc3ccc(Cl)cc3)sc21 | 74* | -23 | 64 | 10 | 6 | 0
Cc1coc2c1C(=O)C(=O)c1c-2ccc2c(C)cccc12 | . | -16 | 30 | 0 | -10 | 0
O=C(CSc1nnc(-c2ccccc2F)n1C1CCCCC1)N1CCCC1 | 1 | -10 | 21 | -1 | 2 | -1
CCN(Cc1ccccc1)Cc1nc(CCc2ccccc2)no1 | 11 | -6 | 8 | 2 | -2 | 0
Cc1oc(-c2ccc(Cl)cc2)nc1CN1CCCN(C(=O)c2ccco2)CC1 | . | . | . | 0 | 0 | 0
CCCC(=O)Nc1cc(S(=O)(=O)N2CCCCC2)ccc1N1CCOCC1 | . | . | . | 2 | 2 | 0
Cc1ccc(NS(=O)(=O)c2ccc(C(=O)NNC(=O)c3ccccc3O)cc2)cc1 | . | . | . | 0 | 10* | 0
Cc1ccc(-c2nnc(-c3ccccc3)c(-c3ccccc3)n2)cc1 | 76* | -10 | -26 | 2 | 0 | 0
O=C(Nc1sc2c(c1C(=O)c1ccccc1)CCCC2)c1cccnc1 | 7 | -4 | 61 | 1 | -10 | 0
O=C(NCCCN1CCN(c2ccccc2F)CC1)Nc1ccc(F)cc1 | 0 | -19 | 37 | -1 | 0 | -1
